# Measurements taken from publication PMC4784694 (Molecular cancer therapeutics, 2015).
# Experiments:
# breast cancer cells = conditions: Supplemental Figure 3B; others and own data
# MDA-MB-231 tumors [1] = type: in vivo, NSG mice; conditions: eribulin 0.1 mg/kg i.v.; POL5551 20 mg/kg s.c. b.i.d.; Figure 5A–C
# MDA-MB-231 tumors [2] = assay: Eribulin dose ranging in mice bearing MDA-MB-231 tumors; type: in vivo
# Procedure, shortened: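 Female NSG mice, 6–8 weeks old, were inoculated with 5×10⁵ MDA-MB-231 cells in Matrigel into the #9 mammary fat pad to form orthotopic tumours. Eribulin was diluted in saline and given i.v. once a week, at 0.1 mg/kg for primary fat-pad therapy. Vehicle controls received saline. Weight change is reported as mean and range.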
smiles,measurement,setting,value
c1cc(CN2CCCNCCNCCCNCC2)ccc1CN1CCCNCCNCCCNCC1 [AMD3100],SDF-1 mediated migration of breast cancer cells,breast cancer cells,can block SDF-1 mediated migration of breast cancer cells
"C=C1C[C@@H]2CC[C@@]34C[C@H]5O[C@H]6[C@@H](O3)[C@H]3O[C@H](CC[C@@H]3O[C@H]6[C@H]5O4)CC(=O)C[C@@H]3[C@@H](OC)[C@@H](C[C@H](O)CN)O[C@H]3C[C@H]3O[C@@H](CC[C@@H]1O2)C[C@@H](C)C3=C [eribulin, Eribulin]",Primary MFP tumor growth,MDA-MB-231 tumors [1],decreased primary tumor growth rate
same,Primary breast tumor reduction,"MDA-MB-231 tumors [2]; eribulin 0.1 mg/kg single-agent, Supplemental Figure 5F",50%
same,Mice survival,"MDA-MB-231 tumors [2]; eribulin dose ranging, Supplemental Figure 5D",prolonged mice survival in a dose-dependent manner
same,Treatment associated weight loss,"MDA-MB-231 tumors [2]; high dose of eribulin (>0.5 mg/kg), Supplemental Figure 5E",greater treatment associated weight loss
